Consider 1 compound from ChEMBL document CHEMBL1143171, “Structure-activity studies on 1,3-dioxane-2-carboxylic acid derivatives, a novel class of subtype-selective peroxisome proliferator-activated receptor alpha (PPARalpha) agonists” (Bioorg Med Chem, 2008).

The subject of experiment [1] is Mus musculus. Briefly: Hypolipidemic effect on diabetic KK-Ay mouse assessed as reduction of plasma VLDL cholesterol level at 300 mg/kg/day, po after 4 days. The format is functional. The arrangement: scale not given: the % may be the effect or the level left. Summed up: (§1)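 Male KK-Ay mice, 10 weeks old and fed chow ad libitum, were dosed orally once daily for 4 days (n = 5) with suspensions in 0.5% methylcellulose. On the day after the last dose, nonfasted tail-vein plasma was assayed enzymatically for TG and glucose. Vena cava plasma taken under pentobarbital had lipoprotein cholesterol measured by HPLC with on-line enzymatic detection. Values are % change of the group mean from vehicle controls.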

For experiment [2], the system named is Mus musculus. Briefly: Hypolipidemic effect on diabetic KK-Ay mouse assessed as increase in plasma HDL cholesterol level at 300 mg/kg/day, po after 4 days. The format is functional. Put shortly: as §1
The target in experiment [3] is T1, Peroxisome proliferator-activated receptor delta (Homo sapiens, UniProt Q03181).
T1 sequence (Q03181 whole entry): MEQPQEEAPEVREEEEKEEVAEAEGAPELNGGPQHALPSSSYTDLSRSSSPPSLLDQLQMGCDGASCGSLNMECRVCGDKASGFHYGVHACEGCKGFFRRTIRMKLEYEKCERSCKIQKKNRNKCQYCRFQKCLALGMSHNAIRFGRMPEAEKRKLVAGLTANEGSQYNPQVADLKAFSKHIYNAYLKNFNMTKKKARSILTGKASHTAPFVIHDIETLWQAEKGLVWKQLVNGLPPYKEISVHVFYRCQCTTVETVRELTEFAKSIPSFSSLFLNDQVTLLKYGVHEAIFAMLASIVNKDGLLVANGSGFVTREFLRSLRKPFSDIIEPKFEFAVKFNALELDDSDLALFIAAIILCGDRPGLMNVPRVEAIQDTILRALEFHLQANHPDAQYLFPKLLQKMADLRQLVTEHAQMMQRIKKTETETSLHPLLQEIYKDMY
The experiment in a line: Agonist activity at human PPARdelta expressed in CV1 cells by transactivation assay. Type of experiment: functional, cell-based, CV-1.

For experiment [4], the system named is Mus musculus. The experiment in a line: Hypolipidemic effect on diabetic KK-Ay mouse assessed as reduction of plasma triglyceride level at 300 mg/kg/day, po after 4 days. Type of experiment: functional. The arrangement: scale not given: the % may be the effect or the level left. Put shortly:
as §1

Experiment [5] deals with Mus musculus. Briefly: Hypoglycemic effect on diabetic KK-Ay mouse assessed as reduction of plasma glucose level at 300 mg/kg/day, po after 4 days. Type of experiment: functional. The arrangement: scale not given: the % may be the effect or the level left. Summed up: as §1
In experiment [6] the target is T2, Peroxisome proliferator-activated receptor alpha (Homo sapiens, UniProt Q07869).
T2 sequence (Q07869 whole entry): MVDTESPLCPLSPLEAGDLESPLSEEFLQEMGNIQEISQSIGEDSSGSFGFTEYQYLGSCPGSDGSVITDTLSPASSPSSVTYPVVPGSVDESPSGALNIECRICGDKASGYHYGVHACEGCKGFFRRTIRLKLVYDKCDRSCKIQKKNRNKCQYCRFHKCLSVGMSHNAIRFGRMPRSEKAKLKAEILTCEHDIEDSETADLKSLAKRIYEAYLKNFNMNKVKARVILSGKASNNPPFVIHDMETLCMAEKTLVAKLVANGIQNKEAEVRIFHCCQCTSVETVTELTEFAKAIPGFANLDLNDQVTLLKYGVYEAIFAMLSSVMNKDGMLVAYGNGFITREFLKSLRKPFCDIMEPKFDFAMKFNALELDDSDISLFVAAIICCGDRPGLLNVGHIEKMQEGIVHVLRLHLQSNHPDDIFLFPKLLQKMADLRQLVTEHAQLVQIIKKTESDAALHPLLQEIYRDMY
Briefly: Agonist activity at human PPARalpha expressed in CV1 cells by transactivation assay. The format is functional, cell-based, CV-1.

SMILES strings stand for the structures. Some results are limits rather than exact numbers.

For `CC(C)(Oc1ccc(C(=O)c2ccc(Cl)cc2)cc1)C(=O)O` [FENOFIBRIC ACID], the Activity in the experiment with Mus musculus [1] was -31%; in the experiment with Mus musculus [2] it was 17%; with Mus musculus [4], -40%; in the experiment on Mus musculus [5], -25%. Moreover, the EC50 in experiment [3] and in experiment [6] was greater than 100 µM throughout.

Usually EC50 stands for the concentration at which the effect is half-maximal.
